Measurements taken from ChEMBL document CHEMBL3877244, “Synthesis and biological evaluation of new aryl-alkyl(alkenyl)-4-benzylpiperidines, novel Sigma Receptor (SR) modulators, as potential anticancer-agents” (Eur J Med Chem, 2016).
The source made the active and inactive calls. The calls are words filed in the database; no cut-off is given here.

Experiments:
[1] = Induction of apoptosis in human Paca3 cells assessed as necrotic cells in absence of 10% fetal calf serum at 10 uM after 24 hrs by annexin V-FITC/propidium iodide staining-based flow cytometry (reference value: 0.8 +/- 0.6%); assay type: functional
[2] = Cytotoxicity against human U87 cells assessed as reduction in cell viability after 24 hrs in absence of 10% fetal calf serum by MTS assay; assay type: functional, cell-based, U-87MG ATCC; conditions: U-87 MG
Method in brief: (§1)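 Cells starved 24 h in low-glucose medium without FCS, then treated 24 h with compound in serum-free conditions. MTS read-out, OD 490 nm, expressed as percent of untreated control. IC50 read graphically from the dose-response plot. Three independent experiments in octuplicate.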

[3] = Cytotoxicity against human SUM159 cells assessed as reduction in cell viability after 24 hrs in presence of 10% fetal calf serum by MTS assay; assay type: functional, cell-based; conditions: SUM-159-PT
Method in brief: (§2)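 Cells in exponential growth, 3×10^3 per well, in medium with 10% FCS. Capan-2, PaCa3, MDA-MB 231, SUM 159 and PC3 were grown in DMEM/Ham's F12 with glutamine 2 mM and insulin 10 µg/ml. U87 was grown in EMEM and LNCaP in RPMI, each with glutamine. Compound 0.1–100 µM, continuous exposure (24 h; 48 h for the 48 h lines). MTS, OD 490 nm. IC50 read graphically. Three independent experiments in octuplicate.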

PC-3 = test: Cytotoxicity against human PC3 cells assessed as reduction in cell viability after 48 hrs in presence of 10% fetal calf serum by MTS assay; assay type: functional, cell-based; method in brief: as §2
MDA-MB-231 = test: Cytotoxicity against human MDA-MB-231 cells assessed as reduction in cell viability after 48 hrs in presence of 10% fetal calf serum by MTS assay; assay type: functional, cell-based; method in brief: as §2
[4] = Cytotoxicity against human Paca3 cells assessed as reduction in cell viability after 48 hrs in presence of 10% fetal calf serum by MTS assay; assay type: functional, cell-based; conditions: Paca3, 48 h; method in brief: as §2
[5] = Displacement of [3H]-DTG from sigma 2 receptor in rat liver after 120 mins by scintillation counting analysis
Method in brief: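 Rat liver homogenate (150 µg) incubated 120 min at room temperature with 3 nM [³H]-DTG in 50 mM Tris-HCl pH 8.0. (+)-Pentazocine 100 nM masked S1R; haloperidol 10 µM defined nonspecific binding. Ki by Cheng–Prusoff from IC50.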

[6] = biological target: Sigma non-opioid intracellular receptor 1 (Cavia porcellus, UniProt Q60492); test: Displacement of [3H]-pentazocine from sigma 1 receptor in guinea pig brain cortical membrane after 120 mins by scintillation counting analysis; assay type: cell membranes
Chain of Sigma non-opioid intracellular receptor 1 (Q60492 whole entry): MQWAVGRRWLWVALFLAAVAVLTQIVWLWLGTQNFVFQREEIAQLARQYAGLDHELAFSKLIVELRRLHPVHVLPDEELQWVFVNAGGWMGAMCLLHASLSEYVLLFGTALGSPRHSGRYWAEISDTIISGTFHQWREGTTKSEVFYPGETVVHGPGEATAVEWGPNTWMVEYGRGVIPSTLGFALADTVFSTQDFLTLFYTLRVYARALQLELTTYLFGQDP
Method in brief: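 Nonspecific binding defined with unlabeled (+)-pentazocine. Filtration, then scintillation counting. IC50 by nonlinear regression, converted to Ki by Cheng–Prusoff.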

Paca3 [7] = test: Induction of apoptosis in human Paca3 cells at 25 uM after 24 hrs in presence of 10% fetal calf serum by TUNEL assay; assay type: functional, cell-based
Method in brief: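 PaCa3 cells in serum medium, exposed 24 h (10, 25, 50 μM tested). Cells fixed in 1% formaldehyde, held in 70% ethanol, permeabilized with 0.1% Triton X-100. TdT/FITC-dUTP labelling 90 min at 37 °C, then propidium iodide 2.5 μg/ml with RNase. Percent apoptotic cells by flow cytometry.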

[8] = Induction of apoptosis in human Paca3 cells assessed as early apoptotic cells in presence of 10% fetal calf serum at 25 uM after 24 hrs by annexin V-FITC/propidium iodide staining-based flow cytometry (reference value: 5.6 +/- 0.3%); assay type: functional
[9] = Cytotoxicity against human PC3 cells assessed as reduction in cell viability after 24 hrs in presence of 10% fetal calf serum by MTS assay; assay type: functional, cell-based; conditions: PC-3, 24 h; method in brief: as §2
[10] = Cytotoxicity against human Capan2 cells assessed as reduction in cell viability after 24 hrs in presence of 10% fetal calf serum by MTS assay; assay type: functional, cell-based; conditions: Capan-2, 24 h; method in brief: as §2
LNCaP = test: Cytotoxicity against human LNCAP cells assessed as reduction in cell viability after 48 hrs in presence of 10% fetal calf serum by MTS assay; assay type: functional, cell-based; method in brief: as §2
[11] = Induction of apoptosis in human Paca3 cells assessed as viable cells in presence of 10% fetal calf serum at 25 uM after 24 hrs by annexin V-FITC/propidium iodide staining-based flow cytometry (reference value: 89.9 +/- 0.1%); assay type: functional
Paca3 [12] = test: Induction of apoptosis in human Paca3 cells assessed as cleaved form of caspase 3 at 10 uM after 24 hrs in absence of 10% fetal calf serum by Western blot analysis; assay type: functional, cell-based
Method in brief: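 PaCa3 cells starved 24 h without FCS, then exposed to 10 μM. Cleaved caspase 3 detected by western blot. Membranes blocked with 5% milk in T-TBS, primary antibody overnight at 4 °C, then secondary antibody, chemiluminescent detection.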

SUM-159-PT = test: Cytotoxicity against human SUM159 cells assessed as reduction in cell viability after 48 hrs in presence of 10% fetal calf serum by MTS assay; assay type: functional, cell-based; method in brief: as §2
[13] = Cytotoxicity against human U87 cells assessed as reduction in cell viability after 24 hrs in presence of 10% fetal calf serum by MTS assay; assay type: functional, cell-based, U-87MG ATCC; conditions: U-87 MG; method in brief: as §2
[14] = Induction of apoptosis in human Paca3 cells assessed as viable cells in absence of 10% fetal calf serum at 10 uM after 24 hrs by annexin V-FITC/propidium iodide staining-based flow cytometry (reference value: 91.1 +/- 0.7%); assay type: functional
[15] = Cytotoxicity against human Paca3 cells assessed as decrease in cell viability using complete medium after 24 hrs by MTS assay; assay type: functional, cell-based; conditions: Paca3, 24 h; method in brief: as §2
[16] = biological target: Sigma non-opioid intracellular receptor 1 (Rattus norvegicus) (UniProt Q9R0C9); test: Antagonist activity at sigma 1 receptor in rat PC12 cells assessed as inhibition of NGF-induced neurite outgrowth at 2.5 to 10 uM after 96 hrs; assay type: cell-based; conditions: PC-12
Chain of Sigma non-opioid intracellular receptor 1 (Rattus norvegicus) (Q9R0C9 whole entry): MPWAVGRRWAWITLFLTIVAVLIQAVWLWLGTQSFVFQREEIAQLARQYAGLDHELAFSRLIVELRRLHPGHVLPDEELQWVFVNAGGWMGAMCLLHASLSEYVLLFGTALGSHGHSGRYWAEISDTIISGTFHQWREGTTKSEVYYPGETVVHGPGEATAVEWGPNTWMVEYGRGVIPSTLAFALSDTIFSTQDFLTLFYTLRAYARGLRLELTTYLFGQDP
Method in brief: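 PC12 cells grown in RPMI 1640 with 10% heat-inactivated horse serum and 5% FBS. Differentiation ran in medium with 0.5% serum plus NGF 2.5 ng/ml, with compound at 0–10 μM for 96 h. Neurite outgrowth was scored. Data are mean±sem of at least 5 experiments, each in triplicate.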

Paca3 [17] = test: Induction of apoptosis in human Paca3 cells assessed as cleaved form of caspase 3 at 25 uM after 24 hrs in presence of 10% fetal calf serum by Western blot analysis; assay type: functional, cell-based
Method in brief: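 PaCa3 cells in 10% serum medium, exposed 24 h to 25 μM. Cleaved caspase 3 detected by western blot. Membranes blocked with T-TBS (0.1% Tween) and 5% non-fat milk, primary antibody overnight at 4 °C, then secondary antibody, chemiluminescent detection. Two independent experiments.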

[18] = Induction of apoptosis in human Paca3 cells assessed as necrotic cells in presence of 10% fetal calf serum at 25 uM after 24 hrs by annexin V-FITC/propidium iodide staining-based flow cytometry (reference value: 0.6 +/- 0.4%); assay type: functional
[19] = Cytotoxicity against human Capan2 cells assessed as reduction in cell viability after 24 hrs in absence of 10% fetal calf serum by MTS assay; assay type: functional, cell-based; conditions: Capan-2, 24 h; method in brief: as §1
[20] = Cytotoxicity against human MDA-MB-231 cells assessed as reduction in cell viability after 24 hrs in presence of 10% fetal calf serum by MTS assay; assay type: functional, cell-based; conditions: MDA-MB-231, 24 h; method in brief: as §2
[21] = Induction of apoptosis in human Paca3 cells assessed as early apoptotic cells in absence of 10% fetal calf serum at 10 uM after 24 hrs by annexin V-FITC/propidium iodide staining-based flow cytometry (reference value: 3.5 +/- 0.7%); assay type: functional

With `C/C(=C\CN1CCC(Cc2ccccc2)CC1)c1ccc2ccccc2c1` the Activity [1] was 0.3%, the IC50 [2] was 10.5 µM and the IC50 [3] was 58.3 µM. For the same compound, the Activity (PC-3) was “Active”, the Activity (MDA-MB-231) was “Active” and the IC50 [4] was 28.7 µM. For the same compound, the Ki [5] was 0.022 µM, the Ki [6] was 0.012 µM and the Activity (Paca3 [7]) was “Active”. The Activity [8] was 43.1%, the IC50 [9] was 50.6 µM and the IC50 [10] was 52.6 µM. For the same compound, the Activity (LNCaP) was “Active”, the Activity [11] was 22.4% and the Activity (Paca3 [12]) was “Active”. For the same compound, the Activity (SUM-159-PT) was “Active”, the IC50 [13] was 60.6 µM and the Activity [14] was 71.6%. The IC50 [15] was 49.8 µM, the inhibition [16] was “Active” and the Activity (Paca3 [17]) was “Active”. For the same compound, the Activity [18] was 0.4%, the IC50 [19] was 9.61 µM and the IC50 [20] was 64.9 µM. It also gave an Activity [21] of 10.9%.
